Calls of active or inactive are those of the source. The rule behind the calls is not given here.
Assays:
[1] = system: Rattus norvegicus; assay: Antidiabetic activity in ZDF rat assessed as blood glucose level at 1 mg/kg, po QD for 40 days (reference value: 771+/-60 mg/dL); type: functional
[2] = system: Rattus norvegicus; assay: Antidiabetic activity in ZDF rat assessed as blood glucose level at 100 mg/kg, po QD for 40 days (reference value: 771+/-60 mg/dL); type: functional
[3] = system: Rattus norvegicus; assay: Antidiabetic activity in ZDF rat assessed as triglyceride level at 0.1 mg/kg, po QD for 40 days (reference value: 618+/-52 mg/dL); type: functional
[4] = system: Rattus norvegicus; assay: Antidiabetic activity in ZDF rat assessed as triglyceride level at 10 mg/kg, po QD for 40 days (reference value: 618+/-52 mg/dL); type: functional
[5] = system: Rattus norvegicus; assay: Antidiabetic activity in ZDF rat assessed as triglyceride level at 30 mg/kg, po QD for 40 days (reference value: 618+/-52 mg/dL); type: functional
[6] = system: Rattus norvegicus; assay: Antidiabetic activity in ZDF rat assessed as triglyceride level at 100 mg/kg, po QD for 40 days (reference value: 618+/-52 mg/dL); type: functional
[7] = system: Rattus norvegicus; assay: Antidiabetic activity in ZDF rat assessed as body weight gain at 10 mg/kg, po QD for 40 days (reference value: 133+/-9 g); type: functional
Method in brief: (§1)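 Male ZDF rats, starting at about 6 weeks old, were dosed orally once daily for 40 days in 1.5% CMC/0.2% Tween 20 suspension, n = 8/group. Body weight was followed over the study. Gain was calculated per animal from day 0 to day 40 and compared with vehicle and pioglitazone (3 mg/kg) groups. Data are mean ± SEM.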

[8] = system: Rattus norvegicus; assay: Antidiabetic activity in ZDF rat assessed as body weight gain at 30 mg/kg, po QD for 40 days (reference value: 133+/-9 g); type: functional; method in brief: as §1
[9] = system: Rattus norvegicus; assay: Antidiabetic activity in ZDF rat assessed as body weight gain at 100 mg/kg, po QD for 40 days (reference value: 133+/-9 g); type: functional; method in brief: as §1
[10] = system: Rattus norvegicus; assay: Antidiabetic activity in ZDF rat assessed as adiponectin level at 0.1 mg/kg, po QD for 40 days (reference value: 11.9+/-1.5 ug/ml); type: functional
[11] = system: Rattus norvegicus; assay: Antidiabetic activity in ZDF rat assessed as adiponectin level at 1 mg/kg, po QD for 40 days (reference value: 11.9+/-1.5 ug/ml); type: functional
[12] = system: Rattus norvegicus; assay: Antidiabetic activity in ZDF rat assessed as adiponectin level at 10 mg/kg, po QD for 40 days (reference value: 11.9+/-1.5 ug/ml); type: functional
[13] = organism: Rattus norvegicus; assay: Steady state free plasma concentration in SHR rat; type: ADME, organism-based; details: in vivo, in the assay text read “ZDF rat” for “SHR rat”
[14] = molecular target: T1, Type-1 angiotensin II receptor (Homo sapiens, UniProt P30556); assay: Displacement of [125I]Tyr4-Sar1,Ile8-Angiotensin II from human Angiotensin 1 receptor after 60 mins by scintillation counting
T1 sequence (P30556 whole entry): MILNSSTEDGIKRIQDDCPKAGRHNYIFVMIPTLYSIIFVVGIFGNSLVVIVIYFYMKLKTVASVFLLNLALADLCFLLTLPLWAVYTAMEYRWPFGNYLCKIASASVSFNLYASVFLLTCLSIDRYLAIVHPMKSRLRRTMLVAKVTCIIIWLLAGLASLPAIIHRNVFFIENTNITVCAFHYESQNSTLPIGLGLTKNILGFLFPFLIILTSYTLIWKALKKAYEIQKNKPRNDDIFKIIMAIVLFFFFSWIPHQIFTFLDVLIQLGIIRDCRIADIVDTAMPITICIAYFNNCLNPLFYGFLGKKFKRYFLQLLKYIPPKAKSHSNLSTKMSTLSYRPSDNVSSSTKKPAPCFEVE

[15] = molecular target: T1, Type-1 angiotensin II receptor; assay: Binding affinity to human Angiotensin receptor 1
Method in brief: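 Competition radioligand binding on human recombinant AT1 receptors, displacing [¹²⁵I]Tyr⁴-Sar¹,Ile⁸-angiotensin II.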

[16] = molecular target: T2, Type-2 angiotensin II receptor (Homo sapiens, UniProt P50052); assay: Binding affinity to human Angiotensin receptor 2
T2 sequence (P50052 whole entry): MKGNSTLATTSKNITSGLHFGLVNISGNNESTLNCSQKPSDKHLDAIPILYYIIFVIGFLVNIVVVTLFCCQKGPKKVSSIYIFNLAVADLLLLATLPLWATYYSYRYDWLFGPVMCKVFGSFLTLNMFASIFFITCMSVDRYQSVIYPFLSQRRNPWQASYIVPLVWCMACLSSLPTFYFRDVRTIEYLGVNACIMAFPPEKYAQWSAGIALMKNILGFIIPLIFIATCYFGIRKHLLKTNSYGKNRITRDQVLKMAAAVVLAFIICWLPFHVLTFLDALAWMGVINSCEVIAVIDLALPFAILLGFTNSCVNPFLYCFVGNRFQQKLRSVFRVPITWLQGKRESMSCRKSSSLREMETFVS

[17] = AUC in rat at 1 mg/kg, iv; type: ADME, organism-based; set-up: dose 1 mg/kg, route intravenous; details: plasma
[18] = Half life in rat at 1 mg/kg, iv; type: ADME, organism-based; set-up: dose 1 mg/kg, route intravenous; details: in vivo
[19] = Clearance in rat at 1 mg/kg, iv; type: ADME, organism-based; set-up: dose 1 mg/kg, route intravenous; details: in vivo
[20] = Volume of distribution at steady state in rat at 1 mg/kg, iv; type: ADME, organism-based; set-up: dose 1 mg/kg, route intravenous; details: in vivo, read-out: Vdss
[21] = system: Rattus norvegicus; assay: Antihypertensive activity in SHR rat assessed as decrease in arterial blood pressure at 10 mg/kg, po administered as single dose; type: functional, Artery
Method in brief: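 SHR carried aortic radiotelemetry transmitters implanted under Telazol anesthesia and recovered for at least 1 week. Rats were randomized by 2 h baseline mean BP. Each received vehicle by oral gavage on Day 0 and a single drug dose (0.3–10 mg/kg) on Day 1, with BP followed 20 h each day. The change was taken as Day 1 minus Day 0, n = 8/group.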

[22] = Cmax in SHR rat at 3 mg/kg, po; type: ADME, organism-based; set-up: dose 3 mg/kg, route oral; details: in vivo
Method in brief: (§2)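 SHR received a single oral dose of 1, 3 or 10 mg/kg. Systemic exposure was determined as plasma Cmax and AUC.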

[23] = Cmax in SHR rat at 10 mg/kg, po; type: ADME, organism-based; set-up: dose 10 mg/kg, route oral; details: in vivo; method in brief: as §2
[24] = AUC in SHR rat at 1 mg/kg, po; type: ADME, organism-based; set-up: dose 1 mg/kg, route oral; details: plasma; method in brief: as §2
[25] = AUC in SHR rat at 10 mg/kg, po; type: ADME, organism-based; set-up: dose 10 mg/kg, route oral; details: plasma; method in brief: as §2
[26] = system: Rattus norvegicus; assay: Antihypertensive activity in SHR rat assessed as decrease in arterial blood pressure at 10 mg/kg, po QD for 7 days; type: functional, Artery
[27] = Cmax in ZDF rat at 100 mg/kg, po; type: ADME, organism-based; set-up: dose 100 mg/kg, route oral; details: in vivo
Method in brief: (§3)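 Male ZDF rats; satellite animals outside the efficacy groups were given oral doses of 3, 10 or 100 mg/kg. Plasma Cmax and AUC were calculated from these animals.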

[28] = AUC in ZDF rat at 10 mg/kg, po; type: ADME, organism-based; set-up: dose 10 mg/kg, route oral; details: plasma; method in brief: as §3
[29] = system: Rattus norvegicus; assay: Antidiabetic activity in ZDF rat assessed as blood glucose level at 3 mg/kg, po QD for 40 days (reference value: 771+/-60 mg/dL); type: functional
[30] = system: Rattus norvegicus; assay: Antidiabetic activity in ZDF rat assessed as blood glucose level at 0.1 mg/kg, po QD for 40 days (reference value: 771+/-60 mg/dL); type: functional
[31] = system: Rattus norvegicus; assay: Antihypertensive activity in SHR rat assessed as induction of reflex tachycardia at 10 mg/kg, po single dose measured 4 to 8 hrs post dosing

**Q.** Which Activity [1] does the source give for `CCc1nc2c(C)cc(CC(C)C)nc2n1[C@H]1CCc2cc(-c3ccccc3-c3nnn[nH]3)ccc21` here?
**A.** 612 mg/dL

**Q.** And the Activity [2]?
**A.** 116 mg/dL

**Q.** What about the Activity [3] of the same molecule?
**A.** 559 mg/dL

**Q.** What about the Activity [4] of the same molecule?
**A.** 393 mg/dL

**Q.** And the Activity [5]?
**A.** 288 mg/dL

**Q.** What about the Activity [6] of the same molecule?
**A.** 151 mg/dL

**Q.** And the Activity [7]?
**A.** 200 g

**Q.** And the Activity [8]?
**A.** 202 g

**Q.** And the Activity [9]?
**A.** 202 g

**Q.** And the Activity [10]?
**A.** 9.9 µg/mL

**Q.** And the Activity [11]?
**A.** 10.2 µg/mL

**Q.** What about the Activity [12] of the same molecule?
**A.** 24.4 µg/mL

**Q.** And the “Cp(f)ss” value [13]?
**A.** 2.6 nM

**Q.** What about the IC50 [14] of the same molecule?
**A.** 1.6 nM

**Q.** What about the Ki [15] of the same molecule?
**A.** 0.69 nM

**Q.** What about the Ki [16] of the same molecule?
**A.** > 10000 nM

**Q.** And the AUC [17]?
**A.** 1220 ng·h/mL

**Q.** And the half-life [18]?
**A.** 2.1 h

**Q.** What about the clearance [19] of the same molecule?
**A.** 14 mL/min/kg

**Q.** What about the Vd [20] of the same molecule?
**A.** 2.9 L/kg

**Q.** And the Activity [21]?
**A.** 36 mmHg

**Q.** What about the Cmax [22] of the same molecule?
**A.** 283 ng/mL

**Q.** And the Cmax [23]?
**A.** 3070 ng/mL

**Q.** What about the AUC [24] of the same molecule?
**A.** 320 ng·h/mL

**Q.** And the AUC [25]?
**A.** 6830 ng·h/mL

**Q.** What about the Activity [26] of the same molecule?
**A.** >60 mmHg

**Q.** What about the Cmax [27] of the same molecule?
**A.** 177000 ng/mL

**Q.** What about the AUC [28] of the same molecule?
**A.** 28000 ng·h/mL

**Q.** And the Activity [29]?
**A.** 520 mg/dL

**Q.** What about the Activity [30] of the same molecule?
**A.** 771 mg/dL

**Q.** What about the Activity [31] of the same molecule?
**A.** Active

From ChEMBL document CHEMBL1800018, “Discovery of a series of imidazo[4,5-b]pyridines with dual activity at angiotensin II type 1 receptor and peroxisome proliferator-activated receptor-γ” (J Med Chem, 2011)
